In general, IC50 refers to the midpoint of a concentration-inhibition curve. The low end stands for greater potency, the high end for weaker potency.

Molecules are shown by their SMILES. Some results are limits rather than exact numbers.

The subject of one assay is HL-60. Put plainly: Percent apoptotic activity of compound in human acute myelocytic leukemia HL-60 cells at 10 uM for 16 h. It counts as functional. In a few lines: (§1)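 Seeded at 3 × 10⁵ cells/mL and given compound at 10 µM final from ethanol stock (vehicle 1% ethanol) for 16 h. Cytospin, RapiDiff staining, then ~300 cells counted by light microscopy (shrinkage, blebbing, nuclear condensation/fragmentation) for percent apoptosis.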

Another assay has as its system K562. Put plainly: Percent apoptotic activity of compound in chronic myelogenous leukemia K562 cells at 10 uM for 16 h. It counts as functional, Homo sapiens. The essentials:
as §1

In a further assay the test system is NCI-H460. In words: In vitro cytotoxic activity of compound against human lung carcinoma (NCI-H460) cell lines by sulforhodamine B (SRB) assay. Format: functional, cell-based. In a few lines: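 NCI-H460 seeded at 3 × 10³ cells/well, 24 h at 37 °C, then 24 h drug exposure at 10 decreasing concentrations (200–0.5 µM; drug in 10% DMSO in water; at least eight replicates each). PBS washes, 48 h recovery, TCA fixation, sulforhodamine B staining, bound dye read at 540 nm. IC50 (± SD) from sigmoidal curve fitting.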
Background: Sulforhodamine B stains cellular protein and so reports cell mass.

The subject of a further assay is M109. Put plainly: In vitro cytotoxic activity of compound against (M109) mouse lung carcinoma cells by sulforhodamine B (SRB) assay. Format: functional, cell-based.
Assay [1] deals with Mus musculus. Put plainly: Effect (30 mg/kg; i.p.) on body weight of BALB/c mice according to the qdx8 schedule; initial weight=21.02 grams. Format: functional. The essentials:
(§2)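 Male Balb/c mice (5-6 weeks old, about 20 g), five per group, dosed ip once daily for 8 consecutive days at 30 mg/kg. Vehicle: Cremophor EL 1:1 with ethanol, then diluted 1:4 in PBS, 10 mL/kg. Vehicle-only control group. Body weight recorded. 24 h after the last dose, retro-orbital blood was taken under CO2 into heparin. RBC, WBC and PLT counted on a cell analyzer. ANOVA and Student's t test.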

Assay [2] deals with Mus musculus. Put plainly: Effect (30 mg/kg; i.p.) on hematology parameter of BALB/c mice as per the qdx8 schedule. It counts as functional. In a few lines: as §2
In the next assay the test system is LoVo. In words: In vitro cytotoxic activity of compound against (LoVo) human colon adenocarcinoma cells by sulforhodamine B (SRB) assay. It counts as functional, cell-based. The essentials: (§3)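 Seeded at 1 × 10⁴ cells/well and grown 24 h at 37 °C; LoVo in Ham's F12, MesSa in McCoy's 5A, with 10% heat-inactivated FCS. Exposed 24 h to 10 decreasing concentrations (200–0.5 µM; dissolved in 10% DMSO in water; at least eight replicates each). Washed, 48 h recovery, TCA fixation, sulforhodamine B staining, OD 540 nm. IC50 (± SD) by sigmoidal curve fitting.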

The test system of another assay is HT-29. Put plainly: In vitro cytotoxic activity of compound against human colon adenocarcinoma (HT-29) cell line by sulforhodamine B (SRB) assay. It counts as functional, cell-based.
Assay [3] is described as follows: In vitro cytotoxic activity of compound against (MesSa) human uterine sarcoma cells by sulforhodamine B (SRB) assay. It counts as functional, cell-based. In a few lines: as §3

For the compound `CCCCCC(=O)OC1=C(c2cccc3ccccc23)Oc2ccccc2[N+]2=C1CC=C2`, the “Apoptotic Activity” value in the assay on HL-60 and in the assay with K562 was 0% in each case.

Take `CCN(CC)C(=O)OC1=C(c2cccc3ccccc23)Sc2ccccc2[N+]2=C1CC=C2`: the “Apoptotic Activity” value in the assay with HL-60 was determined as 12%; in the assay with K562, 7%.

In the case of `COc1ccc(C2=C(OC(=O)c3ccncc3)C3=[N+](C=CC3)c3ccccc3S2)cc1`, the results for the “Apoptotic Activity” value in the assay on HL-60 and in the assay with K562 were 31% and 32%, respectively.

For `CCOC(=O)c1ccc2c(c1)OC(c1cccc3ccccc13)=C(OC(=O)N(C)C)C1=[N+]2C=CC1`, the “Apoptotic Activity” value worked out at 49% with HL-60 and 50% with K562.

As for `CC(=O)OC1=C(c2cccc3ccccc23)Oc2ccccc2[N+]2=C1CC=C2`, the “Apoptotic Activity” value turned out to be 42% with HL-60 and 43% in the assay on K562.

As for `CN(C)C(=O)OC1=C(c2cccc3ccccc23)Oc2cc(C(=O)O)ccc2-n2cccc21`, the “Apoptotic Activity” value in the assay on HL-60 and in the assay on K562 was 0% each time.

For the compound `CCCCC(=O)OC1=C(c2cccc3ccccc23)Oc2ccccc2[N+]2=C1CC=C2`, the “Apoptotic Activity” value in the assay with HL-60 and in the assay on K562 was 0% each time.

On to `CN(C)C(=O)OC1=C(c2ccc3ccccc3c2)Oc2ccccc2[N+]2=C1CC=C2`, for which the “Apoptotic Activity” value in the assay with HL-60 and with K562 was 0% each time.

`COc1ccc(C2=C(OC(=O)N(C)C)C3=[N+](C=CC3)c3ccccc3S2)cc1`: the “Apoptotic Activity” value with HL-60 and with K562 was less than 10% throughout.

As to `CN(C)C(=O)OC1=C(c2cccc3ccccc23)Sc2ccccc2[N+]2=C1CC=C2`, the “Apoptotic Activity” value in the assay on HL-60 is given as 40%; in the assay with K562 it was 39%.

`CC(=O)OC1=C(c2cccc3ccccc23)Sc2ccccc2[N+]2=C1CC=C2`: the results for the “Apoptotic Activity” value in the assay with HL-60 and in the assay on K562 were 39% and 41%, respectively.

As for `O=C(OC1=C(c2cccc3ccccc23)Sc2ccccc2[N+]2=C1CC=C2)c1ccncc1`, the “Apoptotic Activity” value worked out at 55% in the assay on HL-60 and 27% with K562.

Regarding `CN(C)C(=O)OC1=C(c2cccc3ccccc23)Oc2ccccc2[N+]2=C1CC=C2`, the “Apoptotic Activity” value in the assay on HL-60 was 44%; in the assay on K562, 48%. Also, the IC50 in the assay on NCI-H460 is 1700 nM; in the assay on M109, 1800 nM; in the assay with LoVo, 9200 nM; with HT-29, 1900 nM; in assay [3], 7100 nM. This compound returned a Weight in the assay with Mus musculus [1] of 20.8 g. In addition, the PLT with Mus musculus [2] was 354 10E3/mm3. Besides, in the assay with Mus musculus [2], the RBC is 9.45 10E6/mm3. In the assay with Mus musculus [2], the WBC was 7.03 10^3/mm³.

On to `CC(=O)OC1=C(c2ccccc2)Oc2ccccc2[N+]2=C1CC=C2`, for which the “Apoptotic Activity” value with HL-60 and in the assay with K562 was 0% throughout.

The values are drawn from ChEMBL document CHEMBL1140302, “Pyrrolo[1,5]benzoxa(thia)zepines as a new class of potent apoptotic agents. Biological studies and identification of an intracellular location of their drug target” (J Med Chem, 2005).
